# A selection: hits, their analogues and other compounds. The true share with any hit is near 2.3%.
# MEKK2 WT-MEK5 = modulators of MEK5 binding to wildtype MEKK2, primary screen, biochemical, multiplex bead flow cytometry, Alexa488-MEK5 | Mitogen-activated protein kinase kinase kinase 2 (Homo sapiens), Q9Y2U5 | Alexa488-MEK5 binding to MEKK2 WT; actives lie on both sides | binding response (% of control), % at 10 µM | actives 1.1% (n = 290,000) | AID 1531, 2009; in the data active = binding response below about 67% or above about 130%
# Arrestin-AP2 inh = inhibitors of beta-arrestin/AP2 binding, primary screen, biochemical, GPCR trafficking, flow cytometry; beta-arrestin 1 C-terminal peptide binding to AP2 beta2-adaptin appendage (human); FITC-arrestin peptide / GST-AP2 beads; AP2 beta2 appendage carries R879A mutation; inhibition, % at 10 µM; actives 0.31% (n = 340,000);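 active = inhibition above a set limit, near 3 SD of compounds lacking own fluorescence, cut at about 54% in these data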;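 also: plate controls were DMSO wells for no effect and 5 µM unlabelled arrestin peptide for full effect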
#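 System: GST-AP2 R879A glutathione beads; medium: PBS, Tween 20 0.05%, BSA 0.1%; reagent: fluorescein-tagged arrestin peptide at 50 nM final; schedule: pre-incubation 12 min, peptide binding 1 h, room temperature; detection: flow cytometry, FL1 (488/535 nm); read-out: inhibition as reduced fluorescein signal on beads, percent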
# MEKK3 PB1 HTS = modulators of MEKK3-MEK5 PB1 binding, primary screen, biochemical, wildtype MEKK3, multiplex bead flow cytometry, Alexa488-MEK5; bead-based flow cytometry, Alexa488-MEK5 binding to MEKK3; actives lie on both sides; 0 = blocked by unlabeled MEK5, 100 = vehicle; Mitogen-activated protein kinase kinase kinase 3 (Homo sapiens), Q99759; actives 1.4% (n = 290,000); binding response (% of control), % at 10 µM;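 active = binding response more than 3 SD above or below the average of its plate-row segment, actives on both sides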;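 also: Alexa488 bead fluorescence after subtracting the streptavidin-only scavenger bead signal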
# MEKK2mut PB1 HTS = MEK5 binding signal on mutant MEKK2 PB1, primary screen, biochemical, multiplex bead flow cytometry, Alexa488-MEK5; Alexa488-MEK5 binding to MEKK2 mutant; percent response, % at 10 µM; actives 0.35% (n = 290,000); AID 1530, 2009; in the data active = percent response above about 24%, passing the limit was not always enough
# Arr-AP2 CP1 = inhibitors of arrestin peptide binding to AP2, confirmation, biochemical, cherry pick 1, flow cytometry beads; inhibition, % at 10 µM; shares compounds with Arrestin-AP2 inh; GST-AP2 beads, FITC arrestin peptide binding; GST-fused beta2-adaptin appendage, R879A mutant; actives 2% (n = 1,300); AID 504908, 2011;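 active = inhibition above a set limit, roughly 3 SD of non-fluorescent compound noise, cut at about 38% in these data; inactive = inhibition at or below that limit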;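 also: loss of bead fluorescence from 50 nM FITC arrestin peptide bound to appendage; 0% = negative control wells and 100% = excess unlabelled arrestin peptide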
# Target sequence (P63010 whole entry, looked up, the tested form may be a part, one chain of several): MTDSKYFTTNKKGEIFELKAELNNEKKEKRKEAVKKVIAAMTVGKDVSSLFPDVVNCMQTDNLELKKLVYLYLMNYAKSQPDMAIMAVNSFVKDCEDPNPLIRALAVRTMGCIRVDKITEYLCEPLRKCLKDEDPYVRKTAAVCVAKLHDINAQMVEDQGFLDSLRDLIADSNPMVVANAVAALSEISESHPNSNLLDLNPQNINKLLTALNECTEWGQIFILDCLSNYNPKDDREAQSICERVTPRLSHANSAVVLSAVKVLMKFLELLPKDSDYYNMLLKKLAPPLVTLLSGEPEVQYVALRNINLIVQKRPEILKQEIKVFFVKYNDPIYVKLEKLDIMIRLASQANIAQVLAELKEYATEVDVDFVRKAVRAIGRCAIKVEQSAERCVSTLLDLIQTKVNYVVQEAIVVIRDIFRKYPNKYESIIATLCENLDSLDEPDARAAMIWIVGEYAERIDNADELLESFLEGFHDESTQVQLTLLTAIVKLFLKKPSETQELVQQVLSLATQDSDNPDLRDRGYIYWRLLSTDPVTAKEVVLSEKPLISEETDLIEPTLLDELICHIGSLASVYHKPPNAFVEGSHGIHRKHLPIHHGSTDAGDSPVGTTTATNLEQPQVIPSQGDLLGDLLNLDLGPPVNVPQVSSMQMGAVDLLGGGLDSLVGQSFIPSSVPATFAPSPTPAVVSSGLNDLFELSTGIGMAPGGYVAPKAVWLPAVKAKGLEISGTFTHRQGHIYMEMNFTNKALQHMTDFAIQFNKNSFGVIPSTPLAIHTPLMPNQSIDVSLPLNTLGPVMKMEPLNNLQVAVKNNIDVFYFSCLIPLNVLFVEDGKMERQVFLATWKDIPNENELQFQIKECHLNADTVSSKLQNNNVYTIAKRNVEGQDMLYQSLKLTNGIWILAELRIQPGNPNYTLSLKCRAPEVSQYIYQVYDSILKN
# GST GSH counter = GST-fluorescein capture on glutathione beads, confirmation, artefact control for arrestin-AP2 inhibitor project, biochemical, cherry pick 1, flow cytometry | shares compounds with Arrestin-AP2 inh | GST-fluorescein binding to GSH beads, fluorescence, counter-screen | inhibition, % at 10 µM | actives 2% (n = 1,300) | AID 588338, 2011;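 active = inhibition above 50%, about 3 SD of the inhibition seen with non-fluorescent compounds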;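 also: fluorescein maleimide labelled GST captured on 4 micron glutathione beads; higher means more loss of bead fluorescence from quenching or blocked binding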
# * = called active by the depositor; nt = not tested or not shown.
SMILES,MEKK2 WT-MEK5,Arrestin-AP2 inh,MEKK3 PB1 HTS,MEKK2mut PB1 HTS,Arr-AP2 CP1,GST GSH counter
COc1ccc(Nc2nc(-c3cccs3)nc3ccccc23)cc1S(=O)(=O)N1CCOCC1,nt,-2,nt,nt,nt,nt
CCCCc1ccc(NC(=O)CC(C)=O)cc1,104,-4,101,-1,-9,1
Cc1ccc(C(=O)NCCCN2CCOCC2)c(C)c1,102,-13,93,4,nt,nt
O=C(Nc1cccc(Cl)c1)Nc1cnccn1,109,-4,104,7,-2,2
CC(C)c1ccc(NC(=O)Nc2cnccn2)cc1,106,-7,104,5,-2,-5
CC1Cc2ccccc2N1S(=O)(=O)c1cccc(C(=O)NC2CC2)c1 (configuration not stated),96,89*,88,-3,-2,-17
C/C(CC(=O)Nc1cccnc1)=N\NC(=O)C(=O)Nc1cccc(C)c1,104,21,107,4,nt,nt
COC(=O)C1CCN(c2ccc([N+](=O)[O-])cc2)CC1,94,7,90,-3,nt,nt
O=C(OCc1nnc(-c2ccccc2)o1)c1ccc([N+](=O)[O-])s1,nt,70*,nt,nt,15,-4
COc1cccc(CN2CCCC(C(=O)Nc3ccc(-c4cscn4)cc3)C2)c1 (configuration not stated),116,21,101,2,nt,nt
CN(CC(=O)Nc1cccc(F)c1)C(=O)CCCN1C(=O)c2cccc3cccc(c23)C1=O,nt,-7,nt,nt,nt,nt
Cc1cc(NC(=O)c2cnn3c(C(F)(F)F)cc(-c4ccc(Br)cc4)nc23)no1,100,6,106,7,-6,-7
CCc1ccc(N2CC(C(=O)OCc3csc(CC(=O)Nc4ccccc4C)n3)CC2=O)cc1 (configuration not stated),nt,62*,nt,nt,16,7
CCOCCCNC(=O)c1ccc(-n2c(=S)[nH]c3ccccc3c2=O)cc1,96,7,99,-3,nt,nt
O=C(CS(=O)(=O)c1ccccc1)Nc1ccc(N2CCOCC2)cc1,99,60*,99,2,-6,-3
COc1ccc(S(=O)(=O)Nc2cccc(S(=O)(=O)N3CCCC3)c2)cc1OC,nt,5,nt,nt,nt,nt
CN(c1ccccc1)c1nc(N)c(C#N)c(CC#N)c1C#N,100,62*,100,17,-11,-3
CC(C)(C)c1cc(C(=O)Nc2cccnc2)cc(C(=O)Nc2cccnc2)c1,105,61*,104,5,4,0
COc1ccc(CCNC(=O)C2CCN(C(=O)c3ccc(Br)cc3)CC2)cc1,110,2,107,4,nt,nt
O=C(NCc1ccncc1)C(F)(F)C(F)(F)C(=O)NCc1ccncc1,104,7,105,3,nt,nt
CN1CCN(Cc2nc3ccccc3c(=O)n2Cc2nc(-c3cccc([N+](=O)[O-])c3)cs2)CC1,113,41,102,7,nt,nt
COc1ccc(NC(=S)N(CCCN2CCCC2)Cc2cccs2)cc1,103,-7,104,-2,nt,nt
O=S(=O)(NCc1ccc2c(c1)OCO2)c1ccc(Cl)s1,101,105*,100,-4,7,-4
COc1ccc(CCCNC(=O)C2CCC(=O)N(Cc3ccccc3F)C2)cc1 (configuration not stated),108,-7,101,8,-13,-2
CCOC(=O)C1CCN(c2cc3c(cc2NC(=O)c2cc(OC)ccc2Br)n(C)c(=O)n3C)CC1,101,-2,100,8,-4,-7
SMILES,MEKK2 WT-MEK5,Arrestin-AP2 inh,MEKK3 PB1 HTS,MEKK2mut PB1 HTS,Arr-AP2 CP1,GST GSH counter
CCCSc1ccc([C@@H]2[C@@H]3C(=O)N(C)C(=O)[C@@H]3[C@]3(C(=O)OC)CCCN23)cc1OC,nt,60*,nt,nt,-5,-7
Cc1ccn2cc(-c3ccc(Br)cc3)nc2c1,97,35,95,-4,nt,nt
O=C1CC(C(=O)O)C(c2ccccc2)c2ccccc21 (configuration not stated),nt,55*,nt,nt,4,11
O=C(NCc1ccccc1OC(F)(F)F)C1CCC(=O)N(CCc2ccccn2)C1 (configuration not stated),100,58*,96,4,3,-2
Cc1ccc(N(CCC#N)C(=O)COC(=O)c2ccccn2)cc1,100,69*,100,-5,-6,-1
CN1CCN(C(=S)c2cn(CCOc3ccccc3)c3ccccc23)CC1,109,2,104,-2,nt,nt
O=C1NC[C@H](CC2CCCCC2)N(CCc2cccc(F)c2)C1=O,nt,-1,nt,nt,nt,nt
COc1ccc2oc(C(=O)Nc3nc(C)cs3)c(C)c2c1,nt,63*,nt,nt,-2,7
O=C(Nc1ccc(Cl)cc1[N+](=O)[O-])c1ccc2c(c1)OCCO2,97,63*,101,-4,11,19
COCCN(Cc1nnc(-c2cccs2)o1)C(=O)CN1C(=O)NC2(CCCCC2)C1=O,nt,-11,nt,nt,nt,nt
CN1CCN(c2nc(-c3ccc(Cl)cc3Cl)nc3ccccc23)CC1,116,4,101,6,nt,nt
CCOC(=O)C1=C(COC(=O)c2cccc(Cl)c2)NC(=O)NC1C (configuration not stated),98,-26,94,5,nt,nt
CC1CCC2(CC1)NC(=O)N(CC(=O)Nc1cccc(S(=O)(=O)N3CCCC3)c1)C2=O (configuration not stated),nt,4,nt,nt,nt,nt
COc1ccccc1CN1CC(C(=O)NCc2cc(F)cc(C(F)(F)F)c2)CCC1=O (configuration not stated),100,-1,100,2,6,0
O=C(CCn1c(=O)[nH]c2ccccc2c1=O)Nc1ccccc1,89,-14,97,-1,-15,-7
CCOC(=O)c1ccc(N=CC2=C(O)CC(C)(C)CC2=O)cc1,106,25,105,7,nt,nt
O=C(N=c1ccn(-c2nc3ccccc3nc2NS(=O)(=O)c2ccccc2)cc1)c1cccs1,91,58*,98,-2,-11,60*
CCc1cc(S(=O)(=O)N2CCN(C(=O)c3ccco3)CC2)ccc1OC,107,3,105,12,nt,nt
CC1=CC(C)(C)N(C(=O)c2ccccc2)c2ccccc21,97,-7,103,-1,nt,nt
O=C(O)COCC(=O)Nc1ccc2c(c1)ncn2CCc1ccccc1,111,58*,110,12,-5,1

# Compound activity deposited in PubChem BioAssay by NMMLSC.
